Reference: ChEMBL document CHEMBL1949625, “Hydroxyl may not be indispensable for raltegravir: Design, synthesis and SAR Studies of raltegravir derivatives as HIV-1 inhibitors” (Eur J Med Chem, 2012)

Experiments:
[1] = test system: Human immunodeficiency virus 1; assay: Antiviral activity against HIV1 harboring VSV glycoprotein-G co-transfected with luciferase gene infected in human TZM-bl cells assessed as inhibition of viral replication at 10 uM after 48 hrs by microplate luminometer based luciferase assay; assay type: functional; conditions: for inhibition at 10 µM: Human immunodeficiency virus 1, TZM-bl, 48 h
Outline: (§1)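 TZM-bl cells seeded at 10^4 cells/well; next day compounds (from DMSO stocks) added, then pseudotyped virus; final DMSO 2% in all wells. Incubated 48 h at 37 °C, humidified CO2. Steady-glow substrate added directly, lysis 20 min in dark, luciferase luminescence read. AZT and MK-0518 as assay controls. Primary screen run at 10 μM.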

[2] = Cytotoxicity against human TZM-bl cells after 48 hrs by MTT assay; assay type: cell-based
Outline: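 TZM-bl cells plated and incubated 18 h at 37 °C, then exposed to compounds for 48 h. MTT (5 mg/mL, 20 uL) added for 3 h at 37 °C; plates shaken 10 min at room temperature. OD550 read with 690 nm reference.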

[3] = test system: Human immunodeficiency virus 1; assay: Antiviral activity against HIV1 harboring VSV glycoprotein-G co-transfected with luciferase gene infected in human TZM-bl cells assessed as inhibition of viral replication after 48 hrs by microplate luminometer based luciferase assay; assay type: functional, organism-based; conditions: Human immunodeficiency virus 1, TZM-bl; outline: as §1

Structure (SMILES)	inhibition at 10 µM [1]	Activity [2]	IC50 [3]	inhibition (INH) [1]
COc1nc(C(C)(C)NC(=O)c2nnc(C)o2)nc(C(=O)NCc2ccc(F)cc2)c1[O-].[K+]	92.9%	Non-toxic	200 nM	–
COc1nc(C(C)(C)NC(=O)c2nnc(C)o2)nc(C(=O)NCc2ccc(F)cc2)c1O	–	Non-toxic	–	94.1%
Cc1nnc(C(=O)NC(C)(C)c2nc(NCc3ccc(F)cc3)c(O)c(C(=O)NCc3ccc(F)cc3)n2)o1	47.5%	Non-toxic	–	–
CC(=O)Oc1c(C(=O)NCc2ccc(F)cc2)nc(C(C)(C)NC(=O)c2nnc(C)o2)n(C)c1=O	95.1%	Non-toxic	1 nM	–
Cc1nnc(C(=O)NC(C)(C)c2nc(C(=O)NCc3ccc(F)cc3)c(OS(C)(=O)=O)c(=O)n2C)o1	92.7%	Non-toxic	2.4 nM	–
Cc1nnc(C(=O)NC(C)(C)c2nc(C(=O)NCc3ccc(F)cc3)c(OC(=O)c3ccccc3)c(=O)n2C)o1	100%	Non-toxic	4e-05 nM	–
Cc1cc(C)c(S(=O)(=O)Oc2c(C(=O)NCc3ccc(F)cc3)nc(C(C)(C)NC(=O)c3nnc(C)o3)n(C)c2=O)c(C)c1	94.9%	Non-toxic	0.04 nM	–
COc1nc(C(C)(C)NC(=O)c2nnc(C)o2)nc(C(=O)NCc2ccc(F)cc2)c1OC(C)=O	94.2%	Non-toxic	7.3 nM	–
COc1nc(C(C)(C)NC(=O)c2nnc(C)o2)nc(C(=O)NCc2ccc(F)cc2)c1OS(C)(=O)=O	88.3%	Non-toxic	32.8 nM	–
COc1nc(C(C)(C)NC(=O)c2nnc(C)o2)nc(C(=O)NCc2ccc(F)cc2)c1OC(=O)c1ccccc1	93.4%	Non-toxic	14.7 nM	–
COc1nc(C(C)(C)NC(=O)c2nnc(C)o2)nc(C(=O)NCc2ccc(F)cc2)c1OS(=O)(=O)c1c(C)cc(C)cc1C	79.7%	Non-toxic	1200 nM	–
CCN(CC)C(=O)C(=O)NC(C)(C)c1nc(C(=O)OC)c(OC(=O)c2ccccc2)c(=O)n1C	-2.7%	Non-toxic	–	–
CCN(CC)C(=O)C(=O)NC(C)(C)c1nc(C(=O)NCc2ccc(F)cc2)c(O)c(=O)n1C	95.5%	Non-toxic	0.5 nM	–
CCN(CC)C(=O)C(=O)NC(C)(C)c1nc(C(=O)NCc2ccc(F)cc2)c(OC(C)=O)c(=O)n1C	94.2%	Non-toxic	0.062 nM	–
CCN(CC)C(=O)C(=O)NC(C)(C)c1nc(C(=O)NCc2ccc(F)cc2)c(OS(C)(=O)=O)c(=O)n1C	93.7%	Non-toxic	0.64 nM	–
CCN(CC)C(=O)C(=O)NC(C)(C)c1nc(C(=O)NCc2ccc(F)cc2)c(OC(=O)c2ccccc2)c(=O)n1C	92.8%	Non-toxic	8e-05 nM	–
CCN(CC)C(=O)C(=O)NC(C)(C)c1nc(C(=O)NCc2ccc(F)cc2)c(OS(=O)(=O)c2c(C)cc(C)cc2C)c(=O)n1C	77.7%	Non-toxic	0.3 nM	–
CCN(CC)C(=O)C(=O)NC(C)(C)c1nc(OC)c(OC(=O)c2ccccc2)c(C(=O)OC)n1	19.8%	Non-toxic	–	–
CCN(CC)C(=O)C(=O)NC(C)(C)c1nc(OC)c(O)c(C(=O)NCc2ccc(F)cc2)n1	44.9%	Non-toxic	–	–
CCN(CC)C(=O)C(=O)NC(C)(C)c1nc(OC)c(OC(C)=O)c(C(=O)NCc2ccc(F)cc2)n1	59.3%	Non-toxic	–	–
CCN(CC)C(=O)C(=O)NC(C)(C)c1nc(OC)c(OS(C)(=O)=O)c(C(=O)NCc2ccc(F)cc2)n1	28.6%	Non-toxic	–	–
CCN(CC)C(=O)C(=O)NC(C)(C)c1nc(OC)c(OC(=O)c2ccccc2)c(C(=O)NCc2ccc(F)cc2)n1	52.1%	Non-toxic	–	–
CCN(CC)C(=O)C(=O)NC(C)(C)c1nc(OC)c(OS(=O)(=O)c2c(C)cc(C)cc2C)c(C(=O)NCc2ccc(F)cc2)n1	6%	Non-toxic	–	–
Cc1nnc(C(=O)NC(C)(C)c2nc(C(=O)NCc3ccc(F)cc3)c(O)c(=O)n2C)o1 [RALTEGRAVIR POTASSIUM]	95.1%	–	8 nM	–
Cc1cn([C@H]2C[C@H](N=[N+]=[N-])[C@@H](CO)O2)c(=O)[nH]c1=O [ZIDOVUDINE]	100%	–	–	–
